Measured values: ChEMBL document CHEMBL4689842, “EUbOPEN Chemogenomics Library wave 1” (2021)
“And” between values parts separate entries of the source, which are not always exact repeats. Equal values may be shown once.

Tested on: HEK-293T
Assay: Multiplex assay against HEK293T;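 on Population Tubulin-Different-Phenotype (%): share of the cells with healthy nuclei that show this phenotype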
Format: toxicity, cell-based
Conditions: human
Outline: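 At seeding, live cells were stained with Hoechst33342, BioTracker Green Microtubule Cytoskeleton Dye, MitoTracker Red and Annexin V Alexa Fluor 680. After compound addition they were imaged on a CQ1 microscope at 37°C and 5% CO2, and CellPathfinder machine-learning gating sorted them into Hoechst high-intensity objects or normal cells, with normal cells further split into healthy, pyknosed or fragmented nuclei and pyknosed cells into mitotic or apoptotic. Tubulin, mitochondrial-mass and membrane-permeability phenotypes are given as per cents of cells with healthy nuclei.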

[1] = 12 h, 1 µM, compound concentration 1 uM, replicate 1
[2] = 12 h, 1 µM, compound concentration 1 uM, replicate 2
[3] = 24 h, 1 µM, compound concentration 1 uM, replicate 1
[4] = 24 h, 1 µM, compound concentration 1 uM, replicate 2
[5] = 12 h, 10 µM, compound concentration 10 uM, replicate 1
[6] = 12 h, 10 µM, compound concentration 10 uM, replicate 2
[7] = 24 h, 10 µM, compound concentration 10 uM, replicate 1
[8] = 24 h, 10 µM, compound concentration 10 uM, replicate 2
[9] = 48 h, 1 µM, compound concentration 1 uM, replicate 1
[10] = 48 h, 1 µM, compound concentration 1 uM, replicate 2
[11] = 48 h, 10 µM, compound concentration 10 uM, replicate 1
[12] = 48 h, 10 µM, compound concentration 10 uM, replicate 2

CC(C)C(=O)Nc1n[nH]c2cc(-c3cccc(NS(=O)(=O)C4CC4)c3)ccc12
Population Apoptotic (%) [1]: 21%
Population Fragmented Nuclei (%) [1]: 16% and 10%
Population Healthy Nuclei (%) [1]: 61% and 63%
Population Hoechst High Intensity Objects (%) [1]: 10% and 14%
Population Membrane Permeable-Phenotype (%) [1]: 4%
Population Mitochondria Different-Phenotype (%) [1]: 4% and 6%
Population Mitotic Cells (%) [1]: 78%
Population Normal (%) [1]: 89% and 85%
Population Pyknosed Nuclei (%) [1]: 22% and 25%
Population Tubulin-Different-Phenotype (%) [1]: 1% and 4%
Total Cell Count [1]: 541 and 686
Population Apoptotic (%) [2]: 12% and 8%
Population Fragmented Nuclei (%) [2]: 4% and 6%
Population Healthy Nuclei (%) [2]: 85% and 89%
Population Hoechst High Intensity Objects (%) [2]: 3% and 1%
Population Membrane Permeable-Phenotype (%) [2]: 1%
Population Mitochondria Different-Phenotype (%) [2]: 13% and 7%
Population Mitotic Cells (%) [2]: 87% and 91%
Population Normal (%) [2]: 96% and 98%
Population Pyknosed Nuclei (%) [2]: 9% and 4%
Population Tubulin-Different-Phenotype (%) [2]: 7%
Total Cell Count [2]: 1247 and 1614
Population Apoptotic (%) [3]: 14% and 20%
Population Fragmented Nuclei (%) [3]: 11%
Population Healthy Nuclei (%) [3]: 80% and 75%
Population Hoechst High Intensity Objects (%) [3]: 6% and 10%
Population Membrane Permeable-Phenotype (%) [3]: 8% and 6%
Population Mitochondria Different-Phenotype (%) [3]: 3% and 5%
Population Mitotic Cells (%) [3]: 85% and 79%
Population Normal (%) [3]: 93% and 89%
Population Pyknosed Nuclei (%) [3]: 8% and 13%
Population Tubulin-Different-Phenotype (%) [3]: 4% and 8%
Total Cell Count [3]: 620 and 701
Population Apoptotic (%) [4]: 4% and 12%
Population Fragmented Nuclei (%) [4]: 22% and 8%
Population Healthy Nuclei (%) [4]: 76% and 86%
Population Hoechst High Intensity Objects (%) [4]: 3% and 4%
Population Membrane Permeable-Phenotype (%) [4]: 5% and 2%
Population Mitochondria Different-Phenotype (%) [4]: 1% and 6%
Population Mitotic Cells (%) [4]: 95% and 87%
Population Normal (%) [4]: 96% and 95%
Population Tubulin-Different-Phenotype (%) [4]: 15%
Total Cell Count [4]: 2835 and 1472

C=CC(=O)Nc1ccc2ncnc(Nc3ccc(OCc4cccc(F)c4)c(Cl)c3)c2c1.Cc1ccc(S(=O)(=O)O)cc1
Population Apoptotic (%) [1]: 52%
Population Fragmented Nuclei (%) [1]: 11%
Population Healthy Nuclei (%) [1]: 38%
Population Hoechst High Intensity Objects (%) [1]: 11%
Population Mitochondria Different-Phenotype (%) [1]: 75%
Population Mitotic Cells (%) [1]: 47%
Population Normal (%) [1]: 88%
Population Pyknosed Nuclei (%) [1]: 49%
Population Tubulin-Different-Phenotype (%) [1]: 39%
Total Cell Count [1]: 304
Population Apoptotic (%) [2]: 11%
Population Fragmented Nuclei (%) [2]: 6%
Population Healthy Nuclei (%) [2]: 45%
Population Hoechst High Intensity Objects (%) [2]: 2%
Population Membrane Permeable-Phenotype (%) [2]: 5%
Population Mitochondria Different-Phenotype (%) [2]: 26%
Population Mitotic Cells (%) [2]: 88%
Population Normal (%) [2]: 97%
Population Pyknosed Nuclei (%) [2]: 47%
Population Tubulin-Different-Phenotype (%) [2]: 24%
Total Cell Count [2]: 226
Population Apoptotic (%) [5]: 51%
Population Fragmented Nuclei (%) [5]: 10%
Population Healthy Nuclei (%) [5]: 38%
Population Hoechst High Intensity Objects (%) [5]: 12%
Population Membrane Permeable-Phenotype (%) [5]: 2%
Population Mitochondria Different-Phenotype (%) [5]: 82%
Population Mitotic Cells (%) [5]: 48%
Population Normal (%) [5]: 87%
Population Pyknosed Nuclei (%) [5]: 51%
Population Tubulin-Different-Phenotype (%) [5]: 44%
Total Cell Count [5]: 267
Population Apoptotic (%) [6]: 49%
Population Fragmented Nuclei (%) [6]: 22%
Population Healthy Nuclei (%) [6]: 21%
Population Hoechst High Intensity Objects (%) [6]: 8%
Population Membrane Permeable-Phenotype (%) [6]: 0%
Population Mitochondria Different-Phenotype (%) [6]: 27%
Population Mitotic Cells (%) [6]: 50%
Population Normal (%) [6]: 91%
Population Pyknosed Nuclei (%) [6]: 56%
Population Tubulin-Different-Phenotype (%) [6]: 27%
Total Cell Count [6]: 184
Population Apoptotic (%) [3]: 45%
Population Fragmented Nuclei (%) [3]: 11%
Population Healthy Nuclei (%) [3]: 41%
Population Hoechst High Intensity Objects (%) [3]: 15%
Population Membrane Permeable-Phenotype (%) [3]: 3%
Population Mitochondria Different-Phenotype (%) [3]: 61%
Population Mitotic Cells (%) [3]: 54%
Population Normal (%) [3]: 84%
Population Pyknosed Nuclei (%) [3]: 47%
Population Tubulin-Different-Phenotype (%) [3]: 39%
Total Cell Count [3]: 351
Population Apoptotic (%) [4]: 16%
Population Fragmented Nuclei (%) [4]: 7%
Population Healthy Nuclei (%) [4]: 63%
Population Hoechst High Intensity Objects (%) [4]: 2%
Population Membrane Permeable-Phenotype (%) [4]: 10%
Population Mitochondria Different-Phenotype (%) [4]: 19%
Population Mitotic Cells (%) [4]: 83%
Population Normal (%) [4]: 97%
Population Pyknosed Nuclei (%) [4]: 28%
Population Tubulin-Different-Phenotype (%) [4]: 30%
Total Cell Count [4]: 279
Population Apoptotic (%) [7]: 56%
Population Fragmented Nuclei (%) [7]: 11%
Population Healthy Nuclei (%) [7]: 41%
Population Hoechst High Intensity Objects (%) [7]: 16%
Population Mitochondria Different-Phenotype (%) [7]: 78%
Population Mitotic Cells (%) [7]: 43%
Population Normal (%) [7]: 83%
Population Pyknosed Nuclei (%) [7]: 47%
Population Tubulin-Different-Phenotype (%) [7]: 48%
Total Cell Count [7]: 262
Population Apoptotic (%) [8]: 48%
Population Fragmented Nuclei (%) [8]: 17%
Population Healthy Nuclei (%) [8]: 30%
Population Hoechst High Intensity Objects (%) [8]: 9%
Population Membrane Permeable-Phenotype (%) [8]: 2%
Population Mitochondria Different-Phenotype (%) [8]: 50%
Population Mitotic Cells (%) [8]: 51%
Population Normal (%) [8]: 90%
Population Pyknosed Nuclei (%) [8]: 52%
Population Tubulin-Different-Phenotype (%) [8]: 45%
Total Cell Count [8]: 161
Population Apoptotic (%) [9]: 44%
Population Fragmented Nuclei (%) [9]: 15%
Population Healthy Nuclei (%) [9]: 47%
Population Hoechst High Intensity Objects (%) [9]: 13%
Population Membrane Permeable-Phenotype (%) [9]: 4%
Population Mitochondria Different-Phenotype (%) [9]: 32%
Population Mitotic Cells (%) [9]: 55%
Population Normal (%) [9]: 86%
Population Pyknosed Nuclei (%) [9]: 37%
Population Tubulin-Different-Phenotype (%) [9]: 32%
Total Cell Count [9]: 430
Population Apoptotic (%) [10]: 4%
Population Fragmented Nuclei (%) [10]: 6%
Population Healthy Nuclei (%) [10]: 83%
Population Hoechst High Intensity Objects (%) [10]: 2%
Population Membrane Permeable-Phenotype (%) [10]: 11%
Population Mitochondria Different-Phenotype (%) [10]: 4%
Population Mitotic Cells (%) [10]: 96%
Population Normal (%) [10]: 97%
Population Pyknosed Nuclei (%) [10]: 10%
Population Tubulin-Different-Phenotype (%) [10]: 23%
Total Cell Count [10]: 512
Population Apoptotic (%) [11]: 51%
Population Fragmented Nuclei (%) [11]: 16%
Population Healthy Nuclei (%) [11]: 48%
Population Hoechst High Intensity Objects (%) [11]: 12%
Population Membrane Permeable-Phenotype (%) [11]: 5%
Population Mitochondria Different-Phenotype (%) [11]: 46%
Population Mitotic Cells (%) [11]: 48%
Population Normal (%) [11]: 87%
Population Pyknosed Nuclei (%) [11]: 35%
Population Tubulin-Different-Phenotype (%) [11]: 38%
Total Cell Count [11]: 339
Population Apoptotic (%) [12]: 60%
Population Fragmented Nuclei (%) [12]: 13%
Population Healthy Nuclei (%) [12]: 53%
Population Hoechst High Intensity Objects (%) [12]: 10%
Population Membrane Permeable-Phenotype (%) [12]: 8%
Population Mitochondria Different-Phenotype (%) [12]: 22%
Population Mitotic Cells (%) [12]: 40%
Population Normal (%) [12]: 89%
Population Pyknosed Nuclei (%) [12]: 32%
Population Tubulin-Different-Phenotype (%) [12]: 46%
Total Cell Count [12]: 187
